Tested on: MS2 coat protein
Test: apparent Kd, MS2 coat protein; higher = weaker binding; RNA-MaP array; FMN 200 µM where present
In short: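 Green signal was scaled to red-channel RNA signal and control-cluster median Fmax, and the apparent Kd was taken as the median of filtered per-cluster binding-curve fits. The binding series used SNAP-549-labelled MS2 coat protein from 0.7 or 1.5 nM, doubling to 3 µM, on designs transcribed by stalled E. coli RNA polymerase on Illumina sequencing-chip clusters. Each series ran without and then with constant ligand in 100 mM Tris-HCl pH 7.5, 80 mM KCl, 4 mM MgCl2, BSA, DTT, yeast tRNA and Tween-20.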

[1] = designed as: OFF switch for flavin mononucleotide, no ligand
[2] = ligand present: flavin mononucleotide, designed as: OFF switch for flavin mononucleotide
[3] = designed as: ON switch for flavin mononucleotide, no ligand
[4] = ligand present: flavin mononucleotide, designed as: ON switch for flavin mononucleotide

Row | Sequence | apparent Kd [1] | apparent Kd [2] | apparent Kd [3] | apparent Kd [4]
1 | AACUACUCUGUGAGGAUAUGCGAUCGUUGAUCAAAGCAGAAGGCACAUGAGGAUCACCCAUGUUCCUACGAGGG | 29.3 nM | 73.1 nM |  | 
2 | AAAAGACAUGAGGAUCACCCAUGUGAAAACGUGCGAGGAUAUGUAUGGAAACCAUACUGUACAGAAGGCGUUUGUC |  |  | 31.2 nM | 31.6 nM
3 | GUCAGCUCGUGAGGAUAUACAUGUGCUGGAGACAGCACUAAUAGAAUCACAUGAGGAUCACCCAUGUAGAAGGCACGAGCUGAU | 17 nM | 41.2 nM |  | 
4 | CUUAUGUGAGGAUAUGGUGUUGAUCACAGGAAAAAGAUUCUCCAGAAGGCACAUGAGGAUCACCCAUGUAGUGA | 145 nM | 90 nM |  | 
5 | CUGUUAUAGGUCCAUUUUUUCAACAUGAGGAUCACCCAUGUGCAGGAUAUCGUGUUAAUUUUCAUCGAGAAGGGCAUAGUCACG | 30.1 nM | 63.8 nM |  | 
6 | AAGUCGACGGUGAGGAUAUUGGUUGAACGACAGAUUAAGAAGGUACAUGAGGAUCACCCAUGUGGGUAACGUCG | 100 nM | 83 nM |  | 
7 | UUGCCACAUGAGGAUCACCCAUGUGAGGAUAUGGCCCGUUUGGCGUGUGCUGGUUCUGUCAGAAGGCGCGUGGG | 24.5 nM | 21.7 nM |  | 
8 | UUACUCAUGUAAGGAUAUGUAGCCGUUUCGGCUGCAGAAGGUACUAUAAUACAUGAGGAUCACCCAUGUCUUUUUAAUUUAGAC |  |  | 69.3 nM | 39.8 nM
9 | AAACACGGACAUGAGGAUCACCCAUGUAAUAAUAACAUUGGGAGAAGGCCGAUUGCAAAGCAAUCGGAGGAUAUUCAUACCGUG |  |  | 279 nM | 447 nM
10 | GUAGAGUAGUGAGGAUAUACGAGUUCGAUAGAACGGCGAUCCAUUAAUACAUGAGGAUCACCCAUGUAGAAGGCACUUCUCUAC | 6.4 nM | 69.3 nM |  | 
11 | ACAAGAUCAGGAUAUACAUGAGGAUCACCCAUGUUUAUCAAAAAAAGGCUUUCAUCAUGUAGAAGGGAUCUUGU | 99 nM | 126 nM |  | 
12 | UGACGGAGCUGAGGAUAUACAUGAGGAUCACCCAUGUAAGAUCUCCAGGAAACUGGAGAUCAAAAGUAGAAGGCAGCUCCGUCA | 15.4 nM | 23.4 nM |  | 
13 | UUGGACGUCGUAGGAUACGUAGGAUAUUCCUACAUGAGGAUCACCCAUGUUGACAUGGAAGAAGGACAGAAGGACGAUGUCCAU |  |  | 71.6 nM | 4.95 nM
14 | CGAUUUUUGAUCCGUUUUUUCUACAUGAGGAUCACCCAUGUGCAGGAUAUCGUGGUGUUUUACUACGAGAAGGGCAAUUUCACG | 84.8 nM | 198 nM |  | 
15 | GACAGACAUGAGGAUCACCCAUGUACAAACGUACAAGGAUAUGUGUGGAAACCGUACUAUACAGAAGGUGUCUGUC |  |  | 121 nM | 151 nM
16 | UUUAUUUUUAGAGGAUAUAUUGUGUGUGAGAGAAUAGAAGGCUAAACAUGAGACACACACAUGAGGAUCACCCAUGUUAUGUUU |  |  | 62.6 nM | 52 nM
17 | CGGAUUAUGUGAGGAUAUAAUCGUUUCCAUUGAUUAGAAGGCACAUGAGGAUCACCCAUGUGGCAUGUAAUGCCAUGUGACGCU | 442 nM | 41.3 nM |  | 
18 | UGUAAAAUUGAUCCUGCAAGUACAUGAGGAUCACCCAUGUGCUAGGAUAUCGCGCAGCUAAAGUCCGAGAAGGAGCACAAUGUA | 32.3 nM | 95.6 nM |  | 
19 | GGAUGAGAAACUCAUCCAAUUCGAACAUGAGGAUCACCCAUGUAGGAUAUGCUACUCAAAGAGUAGCAGAAGGACAUGUGCCUU | 25 nM | 189 nM |  | 
20 | UCCAACAUGAGGAUCACCCAUGUACAGGAUAUUAGAUCAGCUCAGCGCGUCCGUCAAGAUAUUUCUAAGAAGGGUACUGGGUAC | 20.2 nM | 33.1 nM |  | 
21 | AGUAAGAUGCAGAAGGUGUCAGCGAGAGCUGCGACAUGAGGAUCACCCAUGUACACGUGAGUGUACAAGGAUAUGCAUCUUACA |  |  | 1090 nM | 431 nM
22 | AGCUACGUUUCGUAGCAGUGUCAUCGAGAAGGCCUUAUUACAUGAGGAUCACCCAUGUGGACAUGGGAGGAUAUCGAUGAUACA |  |  | 61.3 nM | 8.06 nM
23 | AGCUACGUUUCGUAGCAGUGUCAUCGAGAAGGCCUUAUAACAUGAGGAUCACCCAUGUUAACAUGGGAGGAUAUCGAUGAUACA |  |  | 10.5 nM | 5.34 nM

Source: the EternaBench riboswitch data
